The values below come from publication PMC8028158 (ACS Omega, 2021).

Structures are written as SMILES. Entries after “also recorded” stand apart in the source; their conditions may differ.

One assay concerns AGS cells. Briefly: MTT cell viability assay, AGS. To be noted: read-out: IC50 cell proliferation, AGS; 72 h, MTT. It is filed as cell-based, human. In short, it runs like this: (§1)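 Cells were seeded at 2000 per well, incubated overnight and exposed to test compound for 72 h. MTT was added for 4 h, formazan was dissolved in DMSO and absorbance was read at 570 nm. Viability was normalized to untreated wells, giving mean ± SEM of three trials. IC50 was calculated from relative survival.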

Another assay deals with MKN-45 cells. Briefly: MTT cell viability assay, MKN-45. Format: cell-based, human. To be noted: read-out: IC50 cell proliferation, MKN-45; 72 h, MTT. The procedure, abridged:
as §1

In a further assay the target is T1, TRPC6 (Mus musculus, UniProt Q61143).
T1 sequence (Q61143 1-930): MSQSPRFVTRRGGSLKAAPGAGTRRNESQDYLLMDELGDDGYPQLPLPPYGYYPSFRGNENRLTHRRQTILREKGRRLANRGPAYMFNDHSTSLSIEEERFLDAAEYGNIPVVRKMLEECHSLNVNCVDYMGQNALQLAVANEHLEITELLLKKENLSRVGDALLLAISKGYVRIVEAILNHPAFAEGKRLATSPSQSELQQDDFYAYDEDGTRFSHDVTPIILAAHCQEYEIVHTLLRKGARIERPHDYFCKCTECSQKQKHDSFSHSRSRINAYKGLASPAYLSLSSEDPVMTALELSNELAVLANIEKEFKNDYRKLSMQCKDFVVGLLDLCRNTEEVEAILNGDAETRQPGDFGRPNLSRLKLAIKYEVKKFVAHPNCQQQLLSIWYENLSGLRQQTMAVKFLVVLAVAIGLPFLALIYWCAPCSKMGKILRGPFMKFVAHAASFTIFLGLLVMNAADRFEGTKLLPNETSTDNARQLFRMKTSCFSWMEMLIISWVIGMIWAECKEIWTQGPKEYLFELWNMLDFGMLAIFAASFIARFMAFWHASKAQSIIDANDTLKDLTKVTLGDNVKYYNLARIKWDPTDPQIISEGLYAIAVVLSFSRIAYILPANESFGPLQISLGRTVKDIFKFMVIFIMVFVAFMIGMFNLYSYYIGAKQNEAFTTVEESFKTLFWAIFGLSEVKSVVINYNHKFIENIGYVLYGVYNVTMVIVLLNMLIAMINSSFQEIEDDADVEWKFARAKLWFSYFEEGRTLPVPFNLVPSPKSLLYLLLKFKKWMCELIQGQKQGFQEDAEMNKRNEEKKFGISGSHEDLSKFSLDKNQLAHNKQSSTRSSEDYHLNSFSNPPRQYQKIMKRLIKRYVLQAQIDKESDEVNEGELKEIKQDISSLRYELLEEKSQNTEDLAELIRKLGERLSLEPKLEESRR
The following applies: read-out: IC50 TRPC6; nonselective TRPC6 antagonist; cited from earlier work.

A further assay deals with T2, mouse TRPC6 (Mus musculus, UniProt Q61143).
T2 sequence (Q61143 1-930): T1 sequence (Q61143 1-930)
Description: Fluorescence Ca2+ assay, inhibition of HDM-activated TRPC6 in HEK293 cells. To be noted: HEK293 cells with stable expression of mouse TRPC6. Format: cell-based. The procedure, abridged: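 HEK293 cells co-expressing mouse TRPC6 and the Gq/11-PLC-coupled M5 muscarinic receptor were loaded with Fluo-4. Cells were preincubated with test compound at various concentrations for 5 min, then HDM (10 μM) was added, and fluorescence was read in a microplate reader. Traces were expressed as ΔF over F0. IC50 came from a Hill fit of one experiment (N = 3).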

For the compound `COc1ccc(CCCOC(Cn2ccnc2)c2ccc(OC)cc2)cc1` (stereo not shown) [SKF-96365, 1H-Imidazole, 1-[2-(4-methoxyphenyl)-2-[3-(4-methoxyphenyl)propoxy]ethyl], reference compound], the IC50 in the assay with AGS cells was 37 µM; in the assay on MKN-45 cells, 15.3 µM; on TRPC6, 4.9 µM.

As for `COc1cccc2sc(N(CCN(C)C)C(=O)c3ccc4ccccc4c3)nc12` [Compound 1r, N-(2-(dimethylamino)ethyl)-N-(4-methoxybenzo[d]thiazol-2-yl)-2-naphthamide], the “TRPC6 antagonistic potency (in words)” value at mouse TRPC6 was “No in vitro potency; also recorded: no antagonistic potency”.
